# Results as given in ChEMBL document CHEMBL4325822, “Discovery of a tetrazolyl β-carboline with in vitro and in vivo osteoprotective activity under estrogen-deficient conditions” (Medchemcomm, 2018).
# The source made the active and inactive calls. No cut-off for these calls is given here.
# How the values were obtained:
# [1] = Induction of osteoblast differentiation in Sprague-Dawley rat calvarial osteoblasts assessed as alkaline phosphatase activity at 100 pM after 48 hrs using PNPP as substrate by spectrophotometric method relative to control; type: functional
# Procedure, shortened: (§1)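 Calvarial osteoblasts at 2 × 10³ cells/well. Treated 48 h with varied concentrations in differentiation medium (5% charcoal-treated FBS, 10 mM β-glycerophosphate, 50 µg·mL⁻¹ ascorbic acid). Total ALP read with PNPP substrate at 405 nm. Cell-free wells check for compound interference with substrate or absorbance.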
# [2] = Induction of osteoblast differentiation in Sprague-Dawley rat calvarial osteoblasts assessed as alkaline phosphatase activity after 48 hrs using PNPP as substrate by spectrophotometric method; type: functional, cell-based; procedure, shortened: as §1
# Calvarial osteoblast [3] = experiment: Induction of osteoblast differentiation in Sprague-Dawley rat calvarial osteoblasts assessed as alkaline phosphatase activity at 0.000001 to 1 uM after 48 hrs using PNPP as substrate by spectrophotometric method relative to control; type: functional, cell-based; procedure, shortened: as §1
# Calvarial osteoblast [4] = experiment: Increase in BMP2 protein expression in Sprague-Dawley rat calvarial osteoblasts at 100 pM after 48 hrs by Western blot analysis; type: functional, cell-based
# Procedure, shortened: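 Rat calvarial osteoblasts at 60-70% confluence were treated 48 h. Whole-cell lysates were blotted, blocked in 5% milk, and probed with primary antibody overnight at 4 °C, then with HRP secondary and ECL detection. Densitometry was normalized to β-actin; fold change versus untreated cells, three independent experiments, mean ± SEM.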
# [5] = Increase in OCN mRNA expression in Sprague-Dawley rat calvarial osteoblasts at 100 pM by RT-PCR method relative to control; type: functional, Calvarial osteoblast
# Procedure, shortened: (§2)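 Primary calvarial osteoblasts were lysed in TRIzol after treatment, and total RNA was extracted. Transcripts were quantified by real-time PCR using the comparative CT (ΔΔCT) method.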
# Calvarial osteoblast [6] = experiment: Cytotoxicity against Sprague-Dawley rat calvarial osteoblasts assessed as reduction in cell viability at 0.000001 to 1 uM after 48 hrs by MTT assay; type: cell-based
# Procedure, shortened: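 Osteoblasts came from pooled calvaria of 1-2-day-old Sprague-Dawley pups, isolated by sequential dispase/collagenase digestion. Cells were exposed to compound at 1 pM to 1 µM for 48 h, and viability was measured by MTT.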
# [7] = Increase in BMP2 mRNA expression in Sprague-Dawley rat calvarial osteoblasts at 100 pM by RT-PCR method relative to control; type: functional, Calvarial osteoblast; procedure, shortened: as §2
# Calvarial osteoblast [8] = experiment: Increase in OCN protein expression in Sprague-Dawley rat calvarial osteoblasts at 100 pM after 48 hrs by Western blot analysis; type: functional, cell-based
# Procedure, shortened: (§3)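 Rat calvarial osteoblasts (pooled 1–2-day pups, collagenase/dispase digests) at 60–70% confluence treated 48 h. Whole-cell lysates immunoblotted with primary antibody overnight at 4 °C, then HRP secondary, with ECL detection. Densitometry gives fold change normalized to β-actin versus untreated cells. Mean ± SEM of three independent experiments.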
# Calvarial osteoblast [9] = experiment: Increase in Runx2 protein expression in Sprague-Dawley rat calvarial osteoblasts at 100 pM after 48 hrs by Western blot analysis; type: functional, cell-based; procedure, shortened: as §3
# Calvarial osteoblast [10] = experiment: Osteogenic activity in Sprague-Dawley rat calvarial osteoblasts assessed as mineralized nodule formation at 100 pM after 21 days by alizarin red-S staining based colorimetric method; type: functional
# Procedure, shortened: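 Osteoblasts at 10,000–15,000 cells/cm² in duplicate plates, 21 days in differentiation medium, medium changed every 48 h. Cells fixed in 4% PFA, stained with alizarin red-S (40 mM, pH 4.5, 30 min) and photographed. Stain extracted with 10% acetic acid, pH brought to 4.5 with ammonium hydroxide, read at 405 nm, normalized to cell number.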
# [11] = Increase in Runx2 mRNA expression in Sprague-Dawley rat calvarial osteoblasts at 100 pM by RT-PCR method relative to control; type: functional, Calvarial osteoblast
# [12] = Rattus norvegicus, Sprague-Dawley, Calvarial osteoblast, 48 h, read-out: EC50
smiles,measurement,setting,value
COC(=O)c1cc2c([nH]c3ccccc32)c(C(NCc2ccccc2)c2nnnn2C(C)(C)C)n1 (centres undefined),Emax at 0.0001 µM,[1],29%
same,EC50,[2]; [12],468 nM
CCOC(=O)c1cc2c([nH]c3ccccc32)c(C(NC(C)(C)C)c2nnnn2C(C)(C)C)n1 (centres undefined),Emax,Calvarial osteoblast [3],inactive
same,EC50,[2]; calvarial osteoblast,Not Active
CCOC(=O)c1cc2c([nH]c3ccccc32)c(C=O)n1,Activity,Calvarial osteoblast [4],Active
same,fold change (FC),[5],1.8 - 4.6
same,Activity,Calvarial osteoblast [6],Non-Toxic
same,fold change (FC),[7],1.8 - 4.6
same,Emax at 0.0001 µM,[1],65%
same,Activity,Calvarial osteoblast [8],Active
same,Activity,Calvarial osteoblast [9],Active
same,EC50,[2]; [12],613 nM
same,Activity,Calvarial osteoblast [10],20%
same,fold change (FC),[11],1.8 - 4.6
